Assay results as given in ChEMBL document CHEMBL3297742, “Tetrahydronaphthyridine and dihydronaphthyridinone ethers as positive allosteric modulators of the metabotropic glutamate receptor 5 (mGlu₅)” (J Med Chem, 2014).

Key:
[1] = target: Metabotropic glutamate receptor 1 (Rattus norvegicus, UniProt P23385); assay: Positive allosteric modulator activity at rat mGlu1 receptor expressed in HEK293 cells assessed as glutamate-induced calcium mobilization treated 140s prior to glutamate challenge by fluorescence assay; format: functional, cell-based
Chain of Metabotropic glutamate receptor 1 (P23385 whole entry): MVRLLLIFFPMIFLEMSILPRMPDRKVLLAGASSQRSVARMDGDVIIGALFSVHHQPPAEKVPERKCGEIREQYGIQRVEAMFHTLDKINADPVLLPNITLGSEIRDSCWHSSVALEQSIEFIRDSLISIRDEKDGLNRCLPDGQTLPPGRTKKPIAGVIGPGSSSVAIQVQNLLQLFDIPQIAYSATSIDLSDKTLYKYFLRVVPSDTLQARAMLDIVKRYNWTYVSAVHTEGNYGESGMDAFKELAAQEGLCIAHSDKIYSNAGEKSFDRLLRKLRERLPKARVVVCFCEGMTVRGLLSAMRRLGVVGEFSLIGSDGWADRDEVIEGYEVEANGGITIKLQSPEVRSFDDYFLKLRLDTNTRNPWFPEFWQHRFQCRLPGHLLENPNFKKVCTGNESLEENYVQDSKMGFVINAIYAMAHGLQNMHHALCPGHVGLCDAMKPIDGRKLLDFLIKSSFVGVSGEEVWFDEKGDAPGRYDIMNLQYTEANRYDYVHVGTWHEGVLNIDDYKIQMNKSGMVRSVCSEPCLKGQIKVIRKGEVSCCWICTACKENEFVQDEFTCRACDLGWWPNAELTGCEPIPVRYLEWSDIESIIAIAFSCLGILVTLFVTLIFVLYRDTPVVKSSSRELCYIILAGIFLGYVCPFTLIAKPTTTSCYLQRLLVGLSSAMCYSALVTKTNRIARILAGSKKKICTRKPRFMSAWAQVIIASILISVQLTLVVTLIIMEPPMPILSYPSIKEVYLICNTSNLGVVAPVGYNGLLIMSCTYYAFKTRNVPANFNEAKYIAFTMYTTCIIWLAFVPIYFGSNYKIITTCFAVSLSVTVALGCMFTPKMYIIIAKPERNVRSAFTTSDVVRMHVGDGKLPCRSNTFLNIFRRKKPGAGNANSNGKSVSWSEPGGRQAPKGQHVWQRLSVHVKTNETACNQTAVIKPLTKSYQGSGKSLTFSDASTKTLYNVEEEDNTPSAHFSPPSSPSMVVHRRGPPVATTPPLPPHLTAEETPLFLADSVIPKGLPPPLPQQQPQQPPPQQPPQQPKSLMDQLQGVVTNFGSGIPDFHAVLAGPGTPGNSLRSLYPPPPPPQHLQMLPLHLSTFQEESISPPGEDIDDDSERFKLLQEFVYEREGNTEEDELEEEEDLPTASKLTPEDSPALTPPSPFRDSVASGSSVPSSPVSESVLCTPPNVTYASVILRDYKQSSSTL
Summary of the method: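 HEK293 cells stably expressing rat mGlu1, 20000 cells/well, Fluo-4AM calcium flux. Vehicle or 10 µM compound (final) added, then a glutamate concentration–response curve 140 s later.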

Cytochrome P450 1A2 = target: T1, Cytochrome P450 1A2 (Homo sapiens, UniProt P05177); assay: Inhibition of CYP1A2 in human liver microsomes; format: ADME
T1 sequence (P05177 whole entry): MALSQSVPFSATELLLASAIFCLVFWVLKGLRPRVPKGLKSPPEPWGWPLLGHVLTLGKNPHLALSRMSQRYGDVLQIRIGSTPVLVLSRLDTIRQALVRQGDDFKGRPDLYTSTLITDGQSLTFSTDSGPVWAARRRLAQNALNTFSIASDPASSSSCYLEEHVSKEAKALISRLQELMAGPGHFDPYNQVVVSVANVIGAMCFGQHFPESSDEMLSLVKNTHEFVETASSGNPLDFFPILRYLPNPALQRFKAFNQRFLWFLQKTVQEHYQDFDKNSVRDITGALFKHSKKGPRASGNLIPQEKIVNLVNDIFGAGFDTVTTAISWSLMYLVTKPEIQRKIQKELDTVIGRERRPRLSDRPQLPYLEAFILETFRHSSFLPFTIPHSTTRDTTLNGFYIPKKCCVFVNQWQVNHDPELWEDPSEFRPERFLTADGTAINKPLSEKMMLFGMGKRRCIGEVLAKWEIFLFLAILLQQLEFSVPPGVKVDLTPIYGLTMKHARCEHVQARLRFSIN
Summary of the method: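 CYP1A2, 2C9, 2D6 and 3A4 inhibition measured together in a cocktail assay with human liver microsomes and known probe substrates; IC50 determined.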

Rattus norvegicus [2] = assay: Antipsychotic activity in po dosed Sprague-Dawley rat assessed as reversal of amphetamine-induced hyperlocomotion administered for 30 mins prior to amphetamine challenge for 60 mins; format: functional, organism-based
Summary of the method: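 Male Sprague–Dawley rats (250–375 g), food-deprived overnight, habituated 30 min in locomotor chambers. Compound given po (3–100 mg/kg in 20% HP-β-CD, pH 6–7, ≤10 mL/kg) 30 min before amphetamine 1 mg/kg sc, then monitored 60 min (120 min total). Photobeam breaks over 60–120 min give percent reversal against the vehicle+amphetamine group, mean ± SE, n = 6–8.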

Rattus norvegicus [3] = assay: Toxicity in Sprague-Dawley rat assessed as autonomic nervous system deficit at 100 mg/kg, po measured up to 4 hrs by irwin neurological test; format: organism-based; design: dose 100 mg/kg, route oral; conditions: in vivo
Summary of the method: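 Male Sprague–Dawley rats (250–300 g) scored at baseline, then given vehicle (20% HP-β-CD) or 100 mg/kg po (n = 6 each). Modified Irwin battery repeated at 30 min, 1 h and 4 h; each end point scored 0, 1 or 2; significance taken at p ≤ 0.05.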

For `O=C1NCCc2nc(OCc3cccc(F)c3)ccc21`, the EC50 [1] was greater than 10 µM, the IC50 (Cytochrome P450 1A2) was 25.7 µM and the inhibition (Rattus norvegicus [2]) was “Dose-dependent effect”. The Activity (Rattus norvegicus [3]) was “Non-toxic”.
